What was measured:
[1] = Inhibitory concentration at which there is accumulation of UDP-[3H]-GlcNAc in the lumen of the Golgi membranes.; type: functional, cell membranes, Oryctolagus cuniculus
Method in brief: (§1)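 Rabbit liver Golgi-enriched membranes were incubated as in the import assay with 1 μM UDP-[³H]GlcNAc and varied inhibitor concentrations. Uptake was allowed to reach equilibrium (20–30 min) before membrane-associated label was measured by filtration. 1 mM AMP-PNP was added to limit UDP-GlcNAc degradation. IC50 was derived by curve fitting; values are averages of at least three independent measurements.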

[2] = In vitro inhibition of UDP-[3H]-GlcNAc import into the lumen of the Golgi membranes from rabbit liver homogenate.; type: functional, tissue-based, Oryctolagus cuniculus
Method in brief: (§2)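 Golgi-enriched membranes from rabbit liver homogenate incubated with 1 μM UDP-[³H]GlcNAc plus a range of inhibitor concentrations. Import into the lumen was measured by filtration under initial-velocity conditions, after 90 s at 25 °C, where uptake is linear with time. IC50 and standard deviation were obtained by curve fitting. For UDP, assays included 2 mM EDTA.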

[3] = The compound was tested for extent of UDP-[3H]-GlcNAc accumulation into the lumen of the Golgi membranes.; type: functional, Oryctolagus cuniculus; method in brief: as §1
[4] = (§3) The compound was tested for inhibition of the rate of 1 uM UDP-[3H]-GlcNAc import into the lumen of the Golgi membranes.; type: functional, Oryctolagus cuniculus; method in brief: as §2
[5] = The compound was tested for extent of 1 uM UDP-[3H]-GlcNAc accumulation into the lumen of the Golgi membranes from rabbit liver homogenate; type: functional, tissue-based, Oryctolagus cuniculus; method in brief: as §1
[6] = species on record: Oryctolagus cuniculus; experiment: as §3; type: functional

| Structure (SMILES) | IC50 [1] [µM] | IC50 [2] [µM] | IC50 [3] [µM] | other results |
| --- | --- | --- | --- | --- |
| CC(=O)N[C@H]1[C@H]([C@H](O)[C@H](O)CO)O[C@](OP(=O)(O)OC[C@H]2O[C@@H](n3ccc(N)nc3=O)[C@H](O)[C@@H]2O)(C(=O)O)C[C@@H]1O | 35 | > 50 | – | – |
| CC#Cc1cn([C@H]2C[C@H](O)[C@@H](COP(=O)(O)O)O2)c(=O)[nH]c1=O | – | > 40 | > 40 | – |
| CCc1cn(C2O[C@H](COP(=O)(O)O)[C@@H](O)[C@@H]2O)c(=O)[nH]c1=O (stereo partly specified) | – | 3.5 | 5 | – |
| N[C@H]1[C@@H](OP(=O)(O)OP(=O)(O)OC[C@H]2O[C@@H](n3ccc(=O)[nH]c3=O)[C@H](O)[C@@H]2O)O[C@H](CO)[C@@H](O)[C@@H]1O [URACIL DIPHOSPHATE GLUCOSAMINE] | > 40 | – | – | IC50 [4]: 7 µM |
| O=c1ccn([C@H]2C[C@H](O)[C@@H](COP(=O)(O)O)O2)c(=O)[nH]1 [DEOXYURIDINE MONOPHOSPHATE] | – | 8 | – | – |
| O=c1ccn(C2O[C@H](COP(=O)(O)O)[C@@H](O)[C@@H]2O)c(=O)[nH]1 (stereo partly specified) | 4 | 8 | 4 | – |
| Cc1cn([C@@H]2O[C@H](COP(=O)(O)O)[C@@H](O)[C@@H]2F)c(=O)[nH]c1=O | – | > 200 | – | – |
| O=c1[nH]c(=O)n(C2CSC(COP(=O)(O)O)O2)cc1F (stereo unspecified) | – | 18 | 35 | – |
| Cc1cn([C@H]2C[C@H](N=[N+]=[N-])[C@@H](COP(=O)(O)O)O2)c(=O)[nH]c1=O (stereo in doubt; form 2) [AZIDOTHYMIDINE MONOPHOSPHATE] | > 100 | 85 | > 100 | – |
| Cc1cn(COCCOP(=O)(O)O)c(=O)[nH]c1=O | > 100 | > 100 | > 100 | – |
| O=c1[nH]c(=O)n(C2CC(F)C(COP(=O)(O)O)O2)cc1Cl (stereo unspecified) | – | 9 | 4 | – |
| Cc1cn([C@H]2C[C@H](O)[C@@H](COP(=O)(O)O)O2)c(=O)[nH]c1=O [THYMIDINE MONOPHOSPHATE] | 11 | 10 | – | IC50 [5]: 11 µM |
| N[C@H]1[C@@H](OP(=O)(O)OP(=O)(O)OC[C@H]2O[C@@H](n3ccc(=O)[nH]c3=O)[C@H](O)[C@@H]2O)O[C@H](CO)[C@H](O)[C@@H]1O [URACIL DIPHOSPHATE GALACTOSAMINE] | – | – | – | IC50 [4]: 40 µM |
| Nc1ccn([C@@H]2O[C@H](COP(=O)(O)O)[C@@H](O)[C@H]2O)c(=O)n1 (stereo in doubt; form 1) | – | > 100 | – | – |
| Cc1cn([C@H]2CC[C@H](COP(=O)(O)O)O2)c(=O)[nH]c1=O | – | > 200 | – | – |
| Cc1cn([C@H]2CC[C@@H](COP(=O)(O)O)O2)c(=O)[nH]c1=O | – | 9 | – | – |
| CCCc1cn([C@H]2C[C@H](O)[C@@H](COP(=O)(O)O)O2)c(=O)[nH]c1=O | – | – | – | IC50 [4]: 100 µM |
| O=c1ccn([C@@H]2O[C@H](COP(=O)(O)O)[C@@H](O)[C@H]2F)c(=O)[nH]1 | – | 11 | – | – |
| Cc1cn([C@H]2C[C@H](N=[N+]=[N-])[C@@H](COP(=O)(O)O)O2)c(=O)[nH]c1=O (stereo in doubt; form 1) [AZIDOTHYMIDINE MONOPHOSPHATE] | 5 | 7 | 5 | – |
| Cc1cn(C2CC(F)C(COP(=O)(O)O)O2)c(=O)[nH]c1=O (stereo unspecified) | – | 1.5 | – | – |
| O=c1[nH]c(=O)n([C@H]2C[C@H](O)[C@@H](COP(=O)(O)O)O2)cc1/C=C/Br | – | – | – | IC50 [4]: 5 µM |
| CC(=O)N[C@@H]1[C@H](OP(=O)(O)OP(=O)(O)OC[C@H]2O[C@@H](n3ccc(=O)[nH]c3=O)[C@H](O)[C@@H]2O)O[C@@H](CO)[C@H](O)[C@H]1O | 4 | – | – | IC50 [4]: 7 µM; Km [6]: 2 µM |
| Nc1ccn([C@@H]2O[C@H](COP(=O)(O)O)[C@@H](O)[C@H]2O)c(=O)n1 (stereo in doubt; form 2) | – | 10 | – | – |

— ChEMBL document CHEMBL1129244, “Inhibition of UDP-N-acetylglucosamine import into Golgi membranes by nucleoside monophosphates” (J Med Chem, 1996)
